Legend:
[1] = Binding affinity to biotinylated mouse CD22-human IgG1 chimeric protein expressed in mouse J558LST6 cells by flow cytometry; assay type: cell-based
Method in brief: (§1)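 IC50 from inhibition of CD22-Fc binding to alpha2,6-sialic acid on ST6GalI-transfected J558L mouse myeloma cells (J558LST6), incubated with CD22-Fc plus varied sialoside concentrations. Detection with Alexa Fluor 647-streptavidin, 30 min on ice, then flow cytometry. % binding = (A−B)/(C−B)×100 using MFI: A, sialoside sample; B, parent J558L; C, untreated J558LST6. IC50 taken as 50% binding inhibition; means of ≥3 independent determinations.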

B-cell receptor CD22 = target: T1, B-cell receptor CD22 (Homo sapiens, UniProt P20273); experiment: Binding affinity to biotinylated human CD22-human IgG1 chimeric protein expressed in mouse J558LST6 cells by flow cytometry; assay type: cell-based; method in brief: as §1
T1 sequence (P20273 whole entry): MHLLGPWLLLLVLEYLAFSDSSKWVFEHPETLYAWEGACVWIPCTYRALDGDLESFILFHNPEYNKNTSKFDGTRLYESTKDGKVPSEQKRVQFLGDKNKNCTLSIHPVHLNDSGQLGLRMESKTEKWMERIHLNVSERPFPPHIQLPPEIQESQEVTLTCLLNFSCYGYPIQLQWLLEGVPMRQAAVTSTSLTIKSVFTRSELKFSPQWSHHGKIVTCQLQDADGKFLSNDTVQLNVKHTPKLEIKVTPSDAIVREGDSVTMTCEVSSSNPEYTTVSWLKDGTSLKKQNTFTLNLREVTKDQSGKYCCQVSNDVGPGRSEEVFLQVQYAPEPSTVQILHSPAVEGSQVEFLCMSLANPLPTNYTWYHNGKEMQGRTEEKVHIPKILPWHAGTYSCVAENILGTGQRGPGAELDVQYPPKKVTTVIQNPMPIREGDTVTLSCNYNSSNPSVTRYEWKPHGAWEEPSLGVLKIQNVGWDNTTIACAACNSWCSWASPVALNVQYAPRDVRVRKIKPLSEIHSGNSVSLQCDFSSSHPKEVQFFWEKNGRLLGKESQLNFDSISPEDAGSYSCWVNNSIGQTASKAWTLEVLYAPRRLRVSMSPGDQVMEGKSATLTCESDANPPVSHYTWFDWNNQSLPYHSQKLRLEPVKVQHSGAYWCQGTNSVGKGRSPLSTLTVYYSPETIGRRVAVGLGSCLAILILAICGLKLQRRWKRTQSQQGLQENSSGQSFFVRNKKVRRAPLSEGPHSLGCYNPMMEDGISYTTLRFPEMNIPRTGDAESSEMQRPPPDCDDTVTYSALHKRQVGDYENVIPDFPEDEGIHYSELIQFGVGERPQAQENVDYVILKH

SMILES	IC50 [1] [µM]	IC50 (B-cell receptor CD22) [µM]
COc1ccc(O[C@@H]2O[C@H](CO[C@]3(C(=O)O)C[C@H](O)[C@@H](NC(=O)CO)[C@H]([C@H](O)[C@H](O)CNCc4ccccc4)O3)[C@H](O)[C@H](O)[C@H]2O)cc1	25.7	123
COc1ccc(O[C@@H]2O[C@H](CO[C@]3(C(=O)O)C[C@H](O)[C@@H](NC(=O)CO)[C@H]([C@H](O)[C@H](O)CNC(=O)CCCc4ccc5ccc6cccc7ccc4c5c67)O3)[C@H](O)[C@H](O)[C@H]2O)cc1	66.8	21.1
COc1ccc(O[C@@H]2O[C@H](CO[C@]3(C(=O)O)C[C@H](O)[C@@H](NC(=O)CO)[C@H]([C@H](O)[C@H](O)CNCCCCc4ccc(-c5ccccc5)cc4)O3)[C@H](O)[C@H](O)[C@H]2O)cc1	4.1	6.22
CCCCCC(=O)NC[C@@H](O)[C@@H](O)[C@@H]1O[C@@](OC[C@H]2O[C@@H](Oc3ccc(OC)cc3)[C@H](O)[C@@H](O)[C@H]2O)(C(=O)O)C[C@H](O)[C@H]1NC(=O)CO	88.5	40.9
COc1ccc(O[C@@H]2O[C@H](CO[C@]3(C(=O)O)C[C@H](O)[C@@H](NC(=O)CO)[C@H]([C@H](O)[C@H](O)CNCCc4ccc(-c5ccccc5)cc4)O3)[C@H](O)[C@H](O)[C@H]2O)cc1	11.2	5.48
COc1ccc(O[C@@H]2O[C@H](CO[C@]3(C(=O)O)C[C@H](O)[C@@H](NC(=O)CO)[C@H]([C@H](O)[C@H](O)CNC(=O)c4cc(Cl)ccc4O)O3)[C@H](O)[C@H](O)[C@H]2O)cc1	161	116
COc1ccc(O[C@@H]2O[C@H](CO[C@]3(C(=O)O)C[C@H](O)[C@@H](NC(=O)CO)[C@H]([C@H](O)[C@H](O)CNC(=O)C4CCCCC4)O3)[C@H](O)[C@H](O)[C@H]2O)cc1	65.3	16
COc1ccc(O[C@@H]2O[C@H](CO[C@]3(C(=O)O)C[C@H](O)[C@@H](NC(=O)CO)[C@H]([C@H](O)[C@H](O)CNCc4ccc(-c5cccc(C(=O)O)c5)cc4)O3)[C@H](O)[C@H](O)[C@H]2O)cc1	32.7	7.48
COc1ccc(O[C@@H]2O[C@H](CO[C@]3(C(=O)O)C[C@H](O)[C@@H](NC(=O)CO)[C@H]([C@H](O)[C@H](O)CNC(=O)c4cccnc4)O3)[C@H](O)[C@H](O)[C@H]2O)cc1	32.2	132
COc1ccc(O[C@@H]2O[C@H](CO[C@]3(C(=O)O)C[C@H](O)[C@@H](NC(=O)CO)[C@H]([C@H](O)[C@H](O)CNC(=O)c4ccc(-c5ccccc5)cc4)O3)[C@H](O)[C@H](O)[C@H]2O)cc1	52.9	1.1
COc1ccc(O[C@@H]2O[C@H](CO[C@]3(C(=O)O)C[C@H](O)[C@@H](NC(=O)CO)[C@H]([C@H](O)[C@H](O)CNCc4ccc(-c5cccc(O)c5)cc4)O3)[C@H](O)[C@H](O)[C@H]2O)cc1	16.5	1.73
COc1ccc(O[C@@H]2O[C@H](CO[C@]3(C(=O)O)C[C@H](O)[C@@H](NC(=O)CO)[C@H]([C@H](O)[C@H](O)CNC(=O)c4ccc(-c5cccc(C(=O)O)c5)cc4)O3)[C@H](O)[C@H](O)[C@H]2O)cc1	16.6	7.13
COc1ccc(O[C@@H]2O[C@H](CO[C@]3(C(=O)O)C[C@H](O)[C@@H](NC(=O)CO)[C@H]([C@H](O)[C@H](O)CNCc4ccc(-c5ccccc5)cc4)O3)[C@H](O)[C@H](O)[C@H]2O)cc1	16.3	0.47

More lines, in order of falling IC50 [1], values ahead:

IC50 [1] [µM]	IC50 (B-cell receptor CD22) [µM]	SMILES
168	10.4	COc1ccc(O[C@@H]2O[C@H](CO[C@]3(C(=O)O)C[C@H](O)[C@@H](NC(=O)CO)[C@H]([C@H](O)[C@H](O)CNC(=O)CCc4ccccc4)O3)[C@H](O)[C@H](O)[C@H]2O)cc1
139	7.65	COc1ccc(O[C@@H]2O[C@H](CO[C@]3(C(=O)O)C[C@H](O)[C@@H](NC(=O)CO)[C@H]([C@H](O)[C@H](O)CNC(=O)CCc4ccc(O)cc4)O3)[C@H](O)[C@H](O)[C@H]2O)cc1
138	193	COc1ccc(O[C@@H]2O[C@H](CO[C@]3(C(=O)O)C[C@H](O)[C@@H](NC(=O)CO)[C@H]([C@H](O)[C@H](O)CNC(=O)c4ccccc4O)O3)[C@H](O)[C@H](O)[C@H]2O)cc1
90	2.6	COc1ccc(O[C@@H]2O[C@H](CO[C@]3(C(=O)O)C[C@H](O)[C@@H](NC(=O)CO)[C@H]([C@H](O)[C@H](O)CNC(=O)c4ccc5ccccc5c4)O3)[C@H](O)[C@H](O)[C@H]2O)cc1
77.5	24.8	COc1ccc(O[C@@H]2O[C@H](CO[C@]3(C(=O)O)C[C@H](O)[C@@H](NC(=O)CO)[C@H]([C@H](O)[C@H](O)CNCc4cc(OC)cc(OC)c4)O3)[C@H](O)[C@H](O)[C@H]2O)cc1
63.5	8.85	COc1ccc(O[C@@H]2O[C@H](CO[C@]3(C(=O)O)C[C@H](O)[C@@H](NC(=O)CO)[C@H]([C@H](O)[C@H](O)CNC(=O)C(c4ccccc4)c4ccccc4)O3)[C@H](O)[C@H](O)[C@H]2O)cc1
48	45	COc1ccc(O[C@@H]2O[C@H](CO[C@]3(C(=O)O)C[C@H](O)[C@@H](NC(=O)CO)[C@H]([C@H](O)[C@H](O)CNCc4ccc(-c5ccc(C(F)(F)F)cc5)cc4)O3)[C@H](O)[C@H](O)[C@H]2O)cc1
30	1.76	COc1ccc(O[C@@H]2O[C@H](CO[C@]3(C(=O)O)C[C@H](O)[C@@H](NC(=O)CO)[C@H]([C@H](O)[C@H](O)CNCc4ccc(-c5ccc(OC)cc5)cc4)O3)[C@H](O)[C@H](O)[C@H]2O)cc1
27	9.83	COc1ccc(O[C@@H]2O[C@H](CO[C@]3(C(=O)O)C[C@H](O)[C@@H](NC(=O)CO)[C@H]([C@H](O)[C@H](O)CNCc4ccc(-c5ccc(C)cc5)cc4)O3)[C@H](O)[C@H](O)[C@H]2O)cc1
24.7	1	COc1ccc(O[C@@H]2O[C@H](CO[C@]3(C(=O)O)C[C@H](O)[C@@H](NC(=O)CO)[C@H]([C@H](O)[C@H](O)CNC(=O)Cc4ccc5ccccc5c4)O3)[C@H](O)[C@H](O)[C@H]2O)cc1
23.4	73.3	COc1ccc(O[C@@H]2O[C@H](CO[C@]3(C(=O)O)C[C@H](O)[C@@H](NC(=O)CO)[C@H]([C@H](O)[C@H](O)CNC(=O)c4ccc(-c5ccc(C(=O)O)cc5)cc4)O3)[C@H](O)[C@H](O)[C@H]2O)cc1
12.5	0.23	COc1ccc(O[C@@H]2O[C@H](CO[C@]3(C(=O)O)C[C@H](O)[C@@H](NC(=O)CO)[C@H]([C@H](O)[C@H](O)CNCc4ccc(-c5ccccc5O)cc4)O3)[C@H](O)[C@H](O)[C@H]2O)cc1
10	43	COc1ccc(O[C@@H]2O[C@H](CO[C@]3(C(=O)O)C[C@H](O)[C@@H](NC(=O)CO)[C@H]([C@H](O)[C@H](O)CNCc4ccc(-c5ccc(C(=O)O)cc5)cc4)O3)[C@H](O)[C@H](O)[C@H]2O)cc1
9.5	37.7	COc1ccc(O[C@@H]2O[C@H](CO[C@]3(C(=O)O)C[C@H](O)[C@@H](NC(=O)CO)[C@H]([C@H](O)[C@H](O)CNCC4CCCCC4)O3)[C@H](O)[C@H](O)[C@H]2O)cc1
8.63	0.4	COc1ccc(O[C@@H]2O[C@H](CO[C@]3(C(=O)O)C[C@H](O)[C@@H](NC(=O)CO)[C@H]([C@H](O)[C@H](O)CNC(=O)c4ccc(-c5ccc(O)cc5)cc4)O3)[C@H](O)[C@H](O)[C@H]2O)cc1
6.43	0.24	COc1ccc(O[C@@H]2O[C@H](CO[C@]3(C(=O)O)C[C@H](O)[C@@H](NC(=O)CO)[C@H]([C@H](O)[C@H](O)CNCc4ccc(-c5ccc(O)cc5)cc4)O3)[C@H](O)[C@H](O)[C@H]2O)cc1
6.2	3.7	COc1ccc(O[C@@H]2O[C@H](CO[C@]3(C(=O)O)C[C@H](O)[C@@H](NC(=O)CO)[C@H]([C@H](O)[C@H](O)CNC(=O)Cc4ccc(-c5ccccc5)cc4)O3)[C@H](O)[C@H](O)[C@H]2O)cc1
2.9	4.3	COc1ccc(O[C@@H]2O[C@H](CO[C@]3(C(=O)O)C[C@H](O)[C@@H](NC(=O)CO)[C@H]([C@H](O)[C@H](O)CNC(=O)Cc4ccc(-c5cccc(O)c5)cc4)O3)[C@H](O)[C@H](O)[C@H]2O)cc1
1.7	0.9	COc1ccc(O[C@@H]2O[C@H](CO[C@]3(C(=O)O)C[C@H](O)[C@@H](NC(=O)CO)[C@H]([C@H](O)[C@H](O)CNC(=O)Cc4ccc(-c5ccc(O)cc5)cc4)O3)[C@H](O)[C@H](O)[C@H]2O)cc1

Reference: ChEMBL document CHEMBL1142516, “Design, synthesis, and structure-affinity relationships of novel series of sialosides as CD22-specific inhibitors” (J Med Chem, 2008)
